Screening data from PubChem BioAssay.
CR mimetic SO: reduction of superoxide in aged yeast, primary screen, HTS | S. cerevisiae aged cells, superoxide DHE fluorescence; stronger effect = lower value | superoxide response (% of plate mean), % at 10 µM | 330,000 compounds, 0.18% hits;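 active = superoxide response under a set limit, about three screen SD below normal, cut at about 65% in these data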;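 note: yeast aged for seven days with compound at 30 °C before DHE staining; 100% = average MFI of all compound-treated wells on the plate with controls excluded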
TRPC4 inh: inhibitors of mouse TRPC4 channel, primary screen, Fluo4 calcium, HEK293 TRPC4beta/mu-opioid cells | B-score at 10 µM | 300,000 compounds, 0.39% hits | Short transient receptor potential channel 4 (Mus musculus), Q9QUQ5 | AID 2247, 2010 | DAMGO-evoked Fluo4 calcium flux; stronger effect = lower value;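 active = B-score over 3 SD under the library average, no early fluorescence shift, positive overall ratio signal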
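Test system – stable TRPC4beta/mu-opioid receptor HEK293 cells · Probe or stimulus – DAMGO, a submaximal dose followed by a maximal one · Dosing – one concentration per compound · Signal – Fluo4 calcium fluorescence by kinetic imaging, 5 s 1 Hz baseline · Evaluation – per-well B score of integrated baseline-normalized Fluo4 ratio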
TRPC4 agonist: activators of mouse TRPC4 channel, primary screen, Fluo4 calcium, HEK293 TRPC4beta/mu-opioid cells; Short transient receptor potential channel 4 (Mus musculus), Q9QUQ5; Fluo4 calcium fluorescence; stronger effect = higher value; B-score at 10 µM; 310,000 compounds, 0.49% hits; AID 2237, 2010;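 active = B-score above 5 SD of library B-scores, and initial fluorescence ratio not above library mean plus 5 SD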;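 note: positive B-score marks a calcium rise read as TRPC4 activation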
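Assay system: HEK293 stable line with TRPC4beta plus mu-opioid receptor. Times: dye 45 min RT, read 110 s. Measured by: kinetic Fluo4 calcium fluorescence. Measure: B score of integrated ratio. Controls: assay buffer as low control, maximal DAMGO as high control.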
TRPC6 inhibitor: mouse TRPC6 channel inhibitors, primary screen, cell-based, HEK293, membrane potential dye; Short transient receptor potential channel 6 (Mus musculus), Q61143; ACh-evoked depolarization; stronger effect = lower value; B-score at 10 µM; 310,000 compounds, 1.1% hits;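 active = B-score under library mean minus 3 SD, initial fluorescence not abnormally high, positive integrated signal ratio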;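 note: B-score derived from integrated fluorescence ratio over the kinetic read; more negative B-score means stronger inhibition of depolarization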
Target sequence (Q61143 whole entry, looked up): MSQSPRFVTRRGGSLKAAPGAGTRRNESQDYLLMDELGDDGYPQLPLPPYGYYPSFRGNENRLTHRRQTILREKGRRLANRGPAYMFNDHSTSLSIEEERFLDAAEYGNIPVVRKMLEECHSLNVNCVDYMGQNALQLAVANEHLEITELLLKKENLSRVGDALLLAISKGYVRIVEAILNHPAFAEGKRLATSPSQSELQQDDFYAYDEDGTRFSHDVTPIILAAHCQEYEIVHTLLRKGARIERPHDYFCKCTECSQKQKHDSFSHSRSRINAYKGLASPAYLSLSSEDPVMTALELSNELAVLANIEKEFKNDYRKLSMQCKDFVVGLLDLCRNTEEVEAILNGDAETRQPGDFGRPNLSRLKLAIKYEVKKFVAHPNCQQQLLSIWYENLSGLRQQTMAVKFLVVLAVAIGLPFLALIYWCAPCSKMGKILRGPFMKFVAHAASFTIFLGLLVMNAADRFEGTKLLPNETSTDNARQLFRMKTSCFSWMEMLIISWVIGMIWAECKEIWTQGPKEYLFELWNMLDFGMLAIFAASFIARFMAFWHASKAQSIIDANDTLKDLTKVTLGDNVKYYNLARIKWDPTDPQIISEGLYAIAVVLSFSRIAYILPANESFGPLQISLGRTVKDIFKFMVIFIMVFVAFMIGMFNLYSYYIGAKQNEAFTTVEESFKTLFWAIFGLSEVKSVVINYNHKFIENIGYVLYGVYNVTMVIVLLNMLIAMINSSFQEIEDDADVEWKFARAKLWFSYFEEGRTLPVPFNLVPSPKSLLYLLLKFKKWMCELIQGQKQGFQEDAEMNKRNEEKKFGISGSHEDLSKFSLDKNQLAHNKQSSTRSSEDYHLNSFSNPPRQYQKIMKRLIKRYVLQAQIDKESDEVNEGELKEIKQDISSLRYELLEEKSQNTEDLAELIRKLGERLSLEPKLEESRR
TRPC6 activator: mouse TRPC6 channel activators, primary screen, cell-based, HEK293, membrane potential dye; AID 2550, 2010; B-score at 10 µM; 310,000 compounds, 0.13% hits; Short transient receptor potential channel 6 (Mus musculus), Q61143; HEK293-TRPC6 membrane potential dye fluorescence; stronger effect = higher value;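 active = B-score of the integrated fluorescence ratio above library mean plus 3 SD, and starting fluorescence ratio within library mean plus 5 SD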;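 note: higher score means more depolarization so channel activation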
TRPC4 PAM: positive allosteric modulators of TRPC4, primary screen, cell-based, mouse TRPC4beta, HEK293 mu-opioid, Fluo-4 calcium | AID 2227, 2009 | DAMGO EC20, Fluo-4 Ca2+ flux; stronger effect = higher value | 310,000 compounds, 0.42% hits | Short transient receptor potential channel 4 (Mus musculus), Q9QUQ5 | B-score at 10 µM;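 active = B-score of calcium response area above 5 SD of library B-scores, with initial fluorescence ratio within 5 SD of library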;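 note: B-score of integrated fluorescence ratio over time as area under calcium response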
Numbers without * were called inactive; i = inactive; . = not tested or not shown. Hits are enriched below; roughly 2.3% of the tested compounds scored in any of these assays.

SMILES	CR mimetic SO	TRPC4 inh	TRPC4 agonist	TRPC6 inhibitor	TRPC6 activator	TRPC4 PAM
CC(C)NCC(O)c1ccc(C2CCCC2)cc1 (configuration not stated)	109.5	i	i	i	i	i
O=P(CCl)(Nc1ccccc1)C(Cl)(Cl)Cl (configuration not stated)	109.9	i	i	i	i	i
CC(C)C[C@H](NC(=O)[C@@H]1CCCN1C(=O)[C@@H](N)Cc1ccc(O)cc1)C(=O)NCC(N)=O	116.5	i	53*	i	i	i
CC(C)CC(NC(=O)C1CCCCC1)C(=O)N1CCC2(CC1)OCCO2 (configuration not stated)	109.3	i	i	i	i	i
CCCCN1C(=O)NC(=O)C2(Cc3c(nc4ccccn4c3=O)N3CCc4ccccc4C32)C1=O (configuration not stated)	98.8	i	i	i	i	57*
CN1CCN(c2c[nH]c(=O)[nH]c2=O)CC1	95.0	i	i	i	i	i
COc1ccc(O)c(CN2CCCC(C(=O)c3ccccc3SC)C2)c1 (configuration not stated)	88.7	-6*	i	i	i	i
CC1(C)CC(N(CCc2ccccc2)Cc2ccccc2)CCO1 (configuration not stated)	102.8	-6*	i	i	i	i
O=S1(=O)CC2(N3CCOCC3)CCCCCCC21 (configuration not stated)	97.7	i	i	i	i	i
CCCCN1C(=O)NC(=O)C2(Cc3c(nc4c(C)cccn4c3=O)N3CCc4ccccc4C32)C1=O (configuration not stated)	92.7	i	i	i	i	19*
CN1CCN(c2c(N)c(=O)oc3ccccc23)CC1	100.3	i	i	i	i	10*
CN(C)c1ccc(/C=C/[N+](=O)[O-])cc1	102.9	i	i	i	18.8*	i
COc1cc(Br)cc(CN2CCN(C)CC2)c1O	104.4	i	i	i	i	i
Cc1ccc(-n2cc(CNC(C)Cc3cnccn3)c(-c3cccc(C)c3)n2)cc1 (configuration not stated)	113.2	i	143*	i	i	i
COP(=O)(OC)C(Nc1ccccc1)c1ccccc1 (configuration not stated)	86.8	i	i	i	i	i
CCN(CC)C(=O)N[C@H]1C[C@@H]2c3cccc4[nH]cc(c34)C[C@H]2N(C)C1	96.5	i	83*	i	i	i
CCC[N+]12CCC(CC1)C(C(O)(c1ccccc1)c1ccccc1)C2 (configuration not stated)	86.9	i	i	i	i	i
O=C1NC(=S)N(C2CC2)C(=O)/C1=C/c1ccc2c(c1)CCN2CCCCl	92.5	i	i	i	i	i
CC1CCC(C(C)C)C(OC(=O)Cn2c(COc3ccccc3)[n+](C)c3ccccc32)C1 (configuration not stated)	116.5	i	i	i	i	i
CNC(=O)NC(O)C(Cl)(Cl)Cl (configuration not stated)	116.7	i	i	i	i	i
O=C(CN1CCCC1=O)N1CCOCC1	98.1	i	i	i	i	i
CCN1CCN(S(=O)(=O)c2ccc(Cl)c(C(=O)Nc3ccc(C(=O)N(CC)CC)cc3)c2)CC1	117.9	i	48*	i	i	i
CCN1CCN(Cc2cc(Br)ccc2O)CC1	101.6	i	i	i	i	23*
Fc1cccc(C2NCCc3[nH]cnc32)c1 (configuration not stated)	100.7	i	162*	i	i	i
O=C1Nc2ccc(Br)cc2C(c2ccccc2)=NC1O (configuration not stated)	107.2	i	i	i	i	i
SMILES	CR mimetic SO	TRPC4 inh	TRPC4 agonist	TRPC6 inhibitor	TRPC6 activator	TRPC4 PAM
Cc1ccc2cc(C=C(C#N)C#N)c(Cl)nc2c1	114.9	i	i	i	i	i
CCN1CCN(Cc2cc(Br)cc(Br)c2O)CC1	105.6	i	200*	i	i	i
O=[N+]([O-])c1ccc(N2CCCC2)c(F)c1Br	111.5	i	i	i	i	i
COc1ccc(C2NCc3ccc4c(c3-n3cccc32)OCO4)cc1O (configuration not stated)	104.7	i	i	i	i	i
Cc1c(CCN)ccc2c1[nH]c1ccccc12	65.3*	i	i	i	i	19*
O=c1[nH]c(=O)n(CCc2ccccc2)c(O)c1C=NC1CC1	90.7	i	i	i	i	14*
Nc1c2c(nc3sc4c(c13)CCCC4)CCCCC2	102.7	i	i	i	i	i
CCN1CCN(c2cc(N3CCCC3)c([N+](=O)[O-])cc2F)CC1	95.5	i	i	i	i	17*
CCCCCn1c(=O)c(C(=O)Nc2cc(C)ccn2)c(O)c2ccccc21	97.0	i	i	i	i	i
COc1ccc(C(=O)C2CCCN(CCO)C2)c(C)c1 (configuration not stated)	94.3	i	51*	i	i	i
COc1ccc(C(=O)C2CCCN(C3CSCCSC3)C2)c(C)c1 (configuration not stated)	96.8	i	59*	i	i	i
COc1ccc(C(=O)C2CCCN(C3CSCCSC3)C2)c(OC)c1 (configuration not stated)	112.8	i	i	i	i	i
O=[N+]([O-])c1ccc(N2CCCC2)c2ncccc12	117.9	i	i	i	i	i
CN1CCN(c2ccccc2N)CC1	92.5	i	i	i	i	i
C[C@]12CCC(=O)C=C1CCC1C2CC[C@@]2(C)C1CC[C@@H]2O (some centres not stated)	91.7	.	.	.	.	.
N=c1c[n+](CC23CC4CC(CC(C4)C2)C3)[n-]o1	91.6	i	211*	i	i	i
